# Source: ChEMBL document CHEMBL4364321, “Expedient assembly of Oligo-LacNAcs by a sugar nucleotide regeneration system: Finding the role of tandem LacNAc and sialic acid position towards siglec binding” (Eur J Med Chem, 2019)
# Active and inactive are the calls of the source. No cut-off for these calls is given here.
# Columns and labels:
# [1] = target: B-cell receptor CD22 (Homo sapiens) (UniProt P20273); assay: Binding affinity to recombinant human Fc-fused siglec-2 by fluorescence based glycan microarray analysis
# Outline: (§1)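 Azidoglycans CuAAC-coupled onto alkyne-modified glass (10% zwitterionic silane mix), five replicate spots each, remaining alkynes capped with azido-ethylene glycol. Slides blocked 0.5 h in 3% BSA/PBS, then probed 1 h at rt with Fc-Siglec (10 µg/mL) premixed 1:1 with Fc-specific anti-human IgG-Cy3 (10 µg/mL) in PBS/0.1% BSA. After PBST washes, Cy3 fluorescence was scanned and averaged over replicates.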
# [2] = target: T1, Sialic acid-binding Ig-like lectin 7 (Homo sapiens, UniProt Q9Y286); assay: Binding affinity to recombinant human Fc-fused siglec-7 after 1 hr by fluorescence based glycan microarray analysis
# Outline: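 Surface KD determination on the same glycan microarray. Fc-Siglec-7 was applied at 0.735–588 nM (13 concentrations) for 1 h at rt and washed with PBST, then detected with anti-human IgG-Cy3 (10 µg/mL) for 0.5 h. Fluorescence was plotted against Siglec concentration and fitted to y = Bmax·x/(KD + x).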
# [3] = target: T1, Sialic acid-binding Ig-like lectin 7; assay: Binding affinity to recombinant human Fc-fused siglec-7 by fluorescence based glycan microarray analysis; outline: as §1
# [4] = target: T2, Sialic acid-binding Ig-like lectin 14 (Homo sapiens) (UniProt Q08ET2); assay: Binding affinity to recombinant human Fc-fused siglec-14 by fluorescence based glycan microarray analysis; outline: as §1
# T2 sequence (whole entry): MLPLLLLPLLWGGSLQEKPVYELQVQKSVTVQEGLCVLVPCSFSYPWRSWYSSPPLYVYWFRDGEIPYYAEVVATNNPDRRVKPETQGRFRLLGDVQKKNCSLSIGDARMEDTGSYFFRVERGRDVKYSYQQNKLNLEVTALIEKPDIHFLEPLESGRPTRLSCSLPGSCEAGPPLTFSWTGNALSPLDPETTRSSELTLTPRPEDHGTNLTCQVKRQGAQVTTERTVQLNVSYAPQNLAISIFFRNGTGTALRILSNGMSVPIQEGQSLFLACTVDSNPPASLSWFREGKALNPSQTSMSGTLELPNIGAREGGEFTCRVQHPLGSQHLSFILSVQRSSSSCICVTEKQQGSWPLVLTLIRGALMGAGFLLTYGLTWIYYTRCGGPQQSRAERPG
# [5] = target: T3, Sialic acid-binding Ig-like lectin 15 (Homo sapiens) (UniProt Q6ZMC9); assay: Binding affinity to recombinant human Fc-fused siglec-15 by fluorescence based glycan microarray analysis; outline: as §1
# T3 sequence (whole entry): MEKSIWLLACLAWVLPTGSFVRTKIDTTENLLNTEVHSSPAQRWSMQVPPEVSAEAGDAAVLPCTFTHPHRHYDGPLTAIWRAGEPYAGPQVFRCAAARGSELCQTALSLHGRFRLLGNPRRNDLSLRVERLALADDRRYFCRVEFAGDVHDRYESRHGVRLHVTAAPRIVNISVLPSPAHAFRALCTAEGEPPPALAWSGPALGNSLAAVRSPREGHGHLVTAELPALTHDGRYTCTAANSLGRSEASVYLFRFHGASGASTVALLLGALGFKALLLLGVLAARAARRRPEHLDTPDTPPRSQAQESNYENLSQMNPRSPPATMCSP
# [6] = target: Sialic acid-binding Ig-like lectin 9 (Homo sapiens) (UniProt Q9Y336); assay: Binding affinity to recombinant human Fc-fused siglec-9 by fluorescence based glycan microarray analysis; outline: as §1
# [7] = target: T1, Sialic acid-binding Ig-like lectin 7; assay: Binding affinity to recombinant human Fc-fused siglec-7 expressed in CHO cells measured over 180 secs; format: cell-based
# B-cell receptor CD22 (Homo sapiens), sequence (P20273 whole entry, the tested form may be a part): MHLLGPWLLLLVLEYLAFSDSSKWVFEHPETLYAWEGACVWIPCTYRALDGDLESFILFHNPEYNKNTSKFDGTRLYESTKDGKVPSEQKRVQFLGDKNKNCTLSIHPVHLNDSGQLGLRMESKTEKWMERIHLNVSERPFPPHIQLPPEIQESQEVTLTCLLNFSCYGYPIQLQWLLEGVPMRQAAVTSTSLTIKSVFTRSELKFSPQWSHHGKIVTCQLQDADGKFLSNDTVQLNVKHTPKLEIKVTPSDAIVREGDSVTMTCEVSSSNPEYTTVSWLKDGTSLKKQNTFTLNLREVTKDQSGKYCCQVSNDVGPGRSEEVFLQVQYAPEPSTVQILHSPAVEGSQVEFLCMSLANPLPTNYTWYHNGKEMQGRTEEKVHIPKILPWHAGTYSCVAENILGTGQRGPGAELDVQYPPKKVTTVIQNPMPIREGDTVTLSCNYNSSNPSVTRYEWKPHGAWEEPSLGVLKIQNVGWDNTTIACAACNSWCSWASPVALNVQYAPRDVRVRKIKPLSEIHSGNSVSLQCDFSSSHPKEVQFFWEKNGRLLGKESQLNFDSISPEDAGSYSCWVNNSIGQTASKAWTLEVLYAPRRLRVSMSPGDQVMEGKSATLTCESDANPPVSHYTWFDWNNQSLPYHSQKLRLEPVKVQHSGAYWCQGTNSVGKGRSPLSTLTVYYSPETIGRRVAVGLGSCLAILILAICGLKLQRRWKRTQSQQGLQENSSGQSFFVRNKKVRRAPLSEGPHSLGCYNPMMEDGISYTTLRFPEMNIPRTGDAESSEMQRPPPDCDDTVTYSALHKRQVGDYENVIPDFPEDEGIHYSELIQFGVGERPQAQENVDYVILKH
# T1 sequence (Q9Y286 whole entry, the tested form may be a part): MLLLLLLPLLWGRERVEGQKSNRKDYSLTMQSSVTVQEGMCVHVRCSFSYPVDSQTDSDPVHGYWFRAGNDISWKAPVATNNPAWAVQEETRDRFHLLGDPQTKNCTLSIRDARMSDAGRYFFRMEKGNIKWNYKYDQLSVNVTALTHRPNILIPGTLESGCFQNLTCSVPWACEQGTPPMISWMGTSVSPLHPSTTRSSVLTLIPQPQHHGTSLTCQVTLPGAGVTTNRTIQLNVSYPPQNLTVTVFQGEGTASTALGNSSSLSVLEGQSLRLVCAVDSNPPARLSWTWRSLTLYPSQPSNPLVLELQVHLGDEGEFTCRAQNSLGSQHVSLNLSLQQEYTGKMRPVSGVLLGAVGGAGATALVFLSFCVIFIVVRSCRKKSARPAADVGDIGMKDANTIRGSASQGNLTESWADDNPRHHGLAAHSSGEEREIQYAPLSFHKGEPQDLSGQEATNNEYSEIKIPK
# Sialic acid-binding Ig-like lectin 9 (Homo sapiens), sequence (Q9Y336 whole entry, the tested form may be a part): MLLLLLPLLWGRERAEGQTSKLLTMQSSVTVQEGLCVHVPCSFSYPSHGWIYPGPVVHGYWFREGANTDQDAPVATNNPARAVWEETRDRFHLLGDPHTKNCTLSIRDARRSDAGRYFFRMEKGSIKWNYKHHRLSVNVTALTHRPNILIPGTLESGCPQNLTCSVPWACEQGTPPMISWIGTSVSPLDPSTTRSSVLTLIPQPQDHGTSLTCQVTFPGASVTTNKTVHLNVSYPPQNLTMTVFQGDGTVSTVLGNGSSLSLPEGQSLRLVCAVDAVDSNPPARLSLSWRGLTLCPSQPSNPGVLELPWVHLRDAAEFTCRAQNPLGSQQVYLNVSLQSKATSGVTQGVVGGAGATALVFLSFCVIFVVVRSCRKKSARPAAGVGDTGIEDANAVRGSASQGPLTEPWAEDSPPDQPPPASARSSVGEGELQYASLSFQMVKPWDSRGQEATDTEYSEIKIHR
SMILES,Activity [1],Kd [2] [nM],Activity [3],Activity [4],Activity [5],Activity [6],Kd [7] [nM]
CC(=O)N[C@H]1[C@H]([C@H](O)[C@H](O)CO)O[C@@](OC[C@H]2O[C@@H](O[C@H]3[C@H](O)[C@@H](O)[C@H](OCCCCCCN=[N+]=[N-])O[C@@H]3CO)[C@H](O)[C@@H](O[C@]3(C(=O)O)C[C@H](O)[C@@H](NC(C)=O)[C@H]([C@H](O)[C@H](O)CO)O3)[C@H]2O)(C(=O)O)C[C@@H]1O,inactive,26.8,Active,Active,Active,,
CC(=O)N[C@H]1[C@H](OCCCCCCN=[N+]=[N-])O[C@H](CO)[C@@H](O[C@@H]2O[C@H](CO[C@]3(C(=O)O)C[C@H](O)[C@@H](NC(C)=O)[C@H]([C@H](O)[C@H](O)CO)O3)[C@H](O)[C@H](O[C@@H]3O[C@H](CO)[C@@H](O)[C@H](O)[C@H]3NC(C)=O)[C@H]2O)[C@@H]1O,inactive,,,,,Active,
CC(=O)N[C@H]1[C@H](OCCCCCCN=[N+]=[N-])O[C@H](CO)[C@@H](O[C@@H]2O[C@H](CO)[C@H](O)[C@H](O[C@]3(C(=O)O)C[C@H](O)[C@@H](NC(C)=O)[C@H]([C@H](O)[C@H](O)CO)O3)[C@H]2O)[C@@H]1O[C@@H]1O[C@@H](C)[C@@H](O)[C@@H](O)[C@@H]1O,,,,,,Active,
CC(=O)N[C@H]1[C@H]([C@H](O)[C@H](O)CO)O[C@@](OC[C@H]2O[C@@H](O[C@H]3[C@H](O)[C@@H](O)[C@H](OCCCCCCN=[N+]=[N-])O[C@@H]3CO)[C@H](O)[C@@H](O)[C@H]2O)(C(=O)O)C[C@@H]1O,Active,,Active,,,Active,
CC(=O)N[C@H]1[C@H](OCCCCCCN=[N+]=[N-])O[C@H](CO)[C@@H](O[C@@H]2O[C@H](CO)[C@H](O)[C@H](O[C@]3(C(=O)O)C[C@H](O)[C@@H](NC(C)=O)[C@H]([C@H](O)[C@H](O)CO)O3)[C@H]2O)[C@@H]1O,,,inactive,Active,,Active,
CC(=O)N[C@H]1[C@H](OCCCCCCN=[N+]=[N-])O[C@H](CO)[C@@H](O[C@@H]2O[C@H](CO)[C@H](O)[C@H](O[C@@H]3O[C@H](CO)[C@@H](O[C@@H]4O[C@H](CO)[C@H](O)[C@H](O[C@]5(C(=O)O)C[C@H](O)[C@@H](NC(C)=O)[C@H]([C@@H](O)[C@@H](CO)O[C@]6(C(=O)O)C[C@H](O)[C@@H](NC(C)=O)[C@H]([C@H](O)[C@H](O)CO)O6)O5)[C@H]4O)[C@H](O)[C@H]3NC(C)=O)[C@H]2O)[C@@H]1O,,,inactive,,,,
CC(=O)N[C@H]1[C@H](OCCCCCCN=[N+]=[N-])O[C@H](CO)[C@@H](O[C@@H]2O[C@H](CO)[C@H](O)[C@H](O[C@@H]3O[C@H](CO)[C@@H](O)[C@@H](O[C@@H]4O[C@H](CO[C@]5(C(=O)O)C[C@H](O)[C@@H](NC(C)=O)[C@H]([C@H](O)[C@H](O)CO)O5)[C@H](O)[C@H](O)[C@H]4O)[C@H]3NC(C)=O)[C@H]2O)[C@@H]1O,Active,,inactive,,,Active,
CC(=O)N[C@H]1[C@H](OCCCCCCN=[N+]=[N-])O[C@H](CO)[C@@H](O[C@@H]2O[C@H](CO)[C@H](O)[C@H](O[C@]3(C(=O)O)C[C@H](O)[C@@H](NC(C)=O)[C@H]([C@@H](O)[C@@H](CO)O[C@]4(C(=O)O)C[C@H](O)[C@@H](NC(C)=O)[C@H]([C@@H](O)[C@@H](CO)O[C@]5(C(=O)O)C[C@H](O)[C@@H](NC(C)=O)[C@H]([C@H](O)[C@H](O)CO)O5)O4)O3)[C@H]2O)[C@@H]1O,,54.1,,,,,
CC(=O)N[C@H]1[C@H]([C@@H](O)[C@@H](CO)O[C@]2(C(=O)O)C[C@H](O)[C@@H](NC(C)=O)[C@H]([C@@H](O)[C@@H](CO)O[C@]3(C(=O)O)C[C@H](O)[C@@H](NC(C)=O)[C@H]([C@H](O)[C@H](O)CO)O3)O2)O[C@@](O[C@H]2[C@@H](O)[C@@H](CO)O[C@@H](O[C@H]3[C@H](O)[C@@H](O)[C@H](OCCCCCCN=[N+]=[N-])O[C@@H]3CO)[C@@H]2O)(C(=O)O)C[C@@H]1O,,48.7,,,,,
CC(=O)N[C@H]1[C@H](OCCCCCCN=[N+]=[N-])O[C@H](CO)[C@@H](O[C@@H]2O[C@H](CO)[C@H](O)[C@H](O[C@@H]3O[C@H](CO)[C@@H](O)[C@@H](O[C@@H]4O[C@H](CO[C@]5(C(=O)O)C[C@H](O)[C@@H](NC(C)=O)[C@H]([C@H](O)[C@H](O)CO)O5)[C@H](O)[C@H](O[C@]5(C(=O)O)C[C@H](O)[C@@H](NC(C)=O)[C@H]([C@H](O)[C@H](O)CO)O5)[C@H]4O)[C@H]3NC(C)=O)[C@H]2O)[C@@H]1O,inactive,,,,inactive,,
CC(=O)N[C@H]1[C@H](OCCCCCCN=[N+]=[N-])O[C@H](CO)[C@@H](O[C@@H]2O[C@H](CO[C@]3(C(=O)O)C[C@H](O)[C@@H](NC(C)=O)[C@H]([C@H](O)[C@H](O)CO)O3)[C@H](O)[C@H](O[C@]3(C(=O)O)C[C@H](O)[C@@H](NC(C)=O)[C@H]([C@H](O)[C@H](O)CO)O3)[C@H]2O)[C@@H]1O,inactive,38.7,Active,Active,Active,Active,
CC(=O)N[C@H]1[C@H](OCCCCCCN=[N+]=[N-])O[C@H](CO)[C@@H](O[C@@H]2O[C@H](CO)[C@H](O)[C@H](O[C@@H]3O[C@H](CO)[C@@H](O)[C@@H](O[C@@H]4O[C@H](CO)[C@H](O)[C@H](O[C@@H]5O[C@H](CO)[C@@H](O)[C@@H](O[C@@H]6O[C@H](CO[C@]7(C(=O)O)C[C@H](O)[C@@H](NC(C)=O)[C@H]([C@H](O)[C@H](O)CO)O7)[C@H](O)[C@H](O)[C@H]6O)[C@H]5NC(C)=O)[C@H]4O)[C@H]3NC(C)=O)[C@H]2O)[C@@H]1O,Active,,inactive,,,Active,
CC(=O)N[C@H]1[C@H]([C@@H](O)[C@@H](CO)O[C@]2(C(=O)O)C[C@H](O)[C@@H](NC(C)=O)[C@H]([C@H](O)[C@H](O)CO)O2)O[C@@](O[C@H]2[C@@H](O)[C@@H](CO)O[C@@H](O[C@H]3[C@H](O)[C@@H](O)[C@H](OCCCCCCN=[N+]=[N-])O[C@@H]3CO)[C@@H]2O)(C(=O)O)C[C@@H]1O,,32.7,,Active,,,60
CC(=O)N[C@H]1[C@H]([C@H](O)[C@H](O)CO)O[C@@](O[C@H]2[C@@H](O)[C@@H](CO)O[C@@H](O[C@H]3[C@H](O)[C@@H](O)[C@H](OCCCCCCN=[N+]=[N-])O[C@@H]3CO)[C@@H]2O)(C(=O)O)C[C@@H]1O,,,inactive,,,Active,
CC(=O)N[C@H]1[C@H](OCCCCCCN=[N+]=[N-])O[C@H](CO)[C@@H](O[C@@H]2O[C@H](CO)[C@H](O)[C@H](O[C@]3(C(=O)O)C[C@H](O)[C@@H](NC(C)=O)[C@H]([C@@H](O)[C@@H](CO)O[C@]4(C(=O)O)C[C@H](O)[C@@H](NC(C)=O)[C@H]([C@H](O)[C@H](O)CO)O4)O3)[C@H]2O)[C@@H]1O,,43.3,,Active,,,
